Results on 7 compounds are retold here after ChEMBL document CHEMBL4052671, “Design, synthesis, and evaluation of DNA topoisomerase II-targeted nucleosides” (Bioorg Med Chem, 2017).

For orientation: IC50 means the midpoint of a concentration-inhibition curve. What is called inhibition is the drop in the measured response relative to a control, in per cent.

The source made the active and inactive calls. The rule behind the calls is not given here. Some results are limits rather than exact numbers.

Assay [1] addresses T1, DNA topoisomerase 2-alpha (Homo sapiens, UniProt P11388). Nature of the assay: Inhibition of recombinant human DNA topoisomerase-2alpha assessed as decrease in relaxation of supercoiled pBR322 DNA after 30 mins by ethidium bromide staining based agarose gel electrophoresis.
The target of assay [2] is T1, DNA topoisomerase 2-alpha. Nature of the assay: Inhibition of recombinant human DNA topoisomerase-2alpha assessed as decrease in relaxation of supercoiled pBR322 DNA at 200 uM after 30 mins by ethidium bromide staining based agarose gel electrophoresis relative to control. The procedure, abridged:
(§1)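 Topo II relaxation of supercoiled pBR322 (198 ng) with 1 U enzyme, 50 mM Tris-HCl pH 8, 120 mM KCl, 10 mM MgCl2, 0.5 mM ATP, 0.5 mM DTT, drug in <10% DMSO; 37 °C for 30 min; products run on 1% agarose in TAE, ethidium-stained, scanned; supercoiled DNA area quantified.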

The target in assay [3] is T1, DNA topoisomerase 2-alpha. Kind of assay: Inhibition of recombinant human DNA topoisomerase-2alpha assessed as decrease in relaxation of supercoiled pBR322 DNA at […] after 30 mins by ethidium bromide staining based agarose gel electrophoresis relative to control. The procedure, abridged: as §1

T1 sequence (P11388 whole entry): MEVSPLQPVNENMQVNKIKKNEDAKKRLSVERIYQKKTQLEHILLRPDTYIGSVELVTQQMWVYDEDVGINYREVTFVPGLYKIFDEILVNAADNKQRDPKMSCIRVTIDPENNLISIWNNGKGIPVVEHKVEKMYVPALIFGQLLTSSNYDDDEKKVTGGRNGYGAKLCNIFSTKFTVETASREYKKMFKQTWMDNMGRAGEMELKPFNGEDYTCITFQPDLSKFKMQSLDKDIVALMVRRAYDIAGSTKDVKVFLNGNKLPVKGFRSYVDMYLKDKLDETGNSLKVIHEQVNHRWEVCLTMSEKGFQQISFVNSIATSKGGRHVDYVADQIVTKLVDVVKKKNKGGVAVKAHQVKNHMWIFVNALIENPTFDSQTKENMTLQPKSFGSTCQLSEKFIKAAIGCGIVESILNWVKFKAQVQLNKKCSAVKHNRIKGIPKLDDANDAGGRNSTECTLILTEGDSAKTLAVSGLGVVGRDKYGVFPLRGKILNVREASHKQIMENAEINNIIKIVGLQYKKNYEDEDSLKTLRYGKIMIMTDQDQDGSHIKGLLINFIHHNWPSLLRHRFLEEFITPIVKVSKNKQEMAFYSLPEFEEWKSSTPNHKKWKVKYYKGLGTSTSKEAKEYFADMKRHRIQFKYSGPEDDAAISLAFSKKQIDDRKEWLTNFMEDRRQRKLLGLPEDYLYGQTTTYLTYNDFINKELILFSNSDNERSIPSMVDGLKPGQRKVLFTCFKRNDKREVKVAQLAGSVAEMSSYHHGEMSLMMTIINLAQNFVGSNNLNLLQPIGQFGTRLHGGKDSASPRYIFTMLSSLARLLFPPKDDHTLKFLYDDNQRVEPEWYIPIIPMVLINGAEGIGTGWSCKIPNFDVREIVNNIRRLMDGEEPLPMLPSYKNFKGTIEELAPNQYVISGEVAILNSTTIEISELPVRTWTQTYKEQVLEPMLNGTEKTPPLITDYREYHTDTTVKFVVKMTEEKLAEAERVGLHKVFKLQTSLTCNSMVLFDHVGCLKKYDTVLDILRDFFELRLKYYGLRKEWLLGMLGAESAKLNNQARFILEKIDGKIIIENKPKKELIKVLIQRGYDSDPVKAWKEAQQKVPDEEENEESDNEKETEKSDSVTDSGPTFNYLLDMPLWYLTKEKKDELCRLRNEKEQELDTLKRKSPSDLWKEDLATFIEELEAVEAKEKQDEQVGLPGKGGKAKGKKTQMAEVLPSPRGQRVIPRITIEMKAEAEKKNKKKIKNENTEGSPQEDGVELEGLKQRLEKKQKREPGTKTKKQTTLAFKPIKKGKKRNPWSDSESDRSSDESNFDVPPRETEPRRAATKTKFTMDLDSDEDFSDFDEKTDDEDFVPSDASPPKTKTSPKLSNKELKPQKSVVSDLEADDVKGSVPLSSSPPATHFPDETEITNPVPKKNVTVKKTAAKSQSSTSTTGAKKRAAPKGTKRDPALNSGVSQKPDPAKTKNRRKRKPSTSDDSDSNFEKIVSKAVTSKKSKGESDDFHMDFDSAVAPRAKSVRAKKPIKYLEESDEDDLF

Take `COc1ccc(C[C@H]2C[C@H](n3cc(C)c(=O)[nH]c3=O)O[C@@H]2CO[Si](C)(C)C(C)(C)C)cc1OC`: in assay [1], the concentration for half-maximal inhibition (IC50) was 99.1 µM. For the compound `COc1ccc(C2([C@H]3CC(=O)O[C@@H]3CO[Si](C)(C)C(C)(C)C)SCCCS2)cc1OC`, the IC50 in assay [1] is 55.7 µM. On the same count and under the same terms, the figure for `COc1ccc(C[C@H]2CC(=O)O[C@@H]2CO[Si](C)(C)C(C)(C)C)cc1OC` is 137 µM; for `COc1ccc(C2([C@H]3C[C@H](n4cc(C)c(=O)[nH]c4=O)O[C@@H]3CO)SCCCS2)cc1OC` it is 64.5 µM. Turning to `COc1ccc(C[C@H]2C[C@H](n3cc(C)c(=O)[nH]c3=O)O[C@@H]2CO)cc1OC`, the inhibition entry in assay [2] was “inactive”. The inhibition in assay [3] stood at 23.7%. For the same compound, in assay [1], the concentration for half-maximal inhibition (IC50) is greater than 200 µM. In the case of `Cc1cn([C@H]2C[C@H](Cc3ccc(O)c(O)c3)[C@@H](CO[Si](C)(C)C(C)(C)C)O2)c(=O)[nH]c1=O`, the concentration for half-maximal inhibition (IC50) in assay [1] amounted to 35.2 µM. As for `Cc1cn([C@H]2C[C@H](CC3=CC(=O)C(=O)C=C3)[C@@H](CO[Si](C)(C)C(C)(C)C)O2)c(=O)[nH]c1=O`, the concentration for half-maximal inhibition (IC50) in assay [1] was 2.43 µM.
